Experimental data as given in ChEMBL document CHEMBL1955823, “Imidazo[1,2-a]pyrazines as novel PI3K inhibitors” (Bioorg Med Chem Lett, 2012).

Assays:
CYP2D6 = CYP2D6 (Homo sapiens, UniProt P10635); test: Inhibition of CYP2D6 at 10 uM; format: ADME
How it was run: (§1)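 CYP isoform panel (1A2, 2C9, 2C19, 2D6, 3A4); percent inhibition recorded at 10 µM test compound; run in duplicate by an outside contractor.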

CYP2C19 = CYP2C19 (Homo sapiens, UniProt P33261); test: Inhibition of CYP2C19 at 10 uM; format: ADME; how it was run: as §1
[1] = biological target: T1, PI3-kinase p110-alpha/p85-alpha (Homo sapiens, UniProt P42336); test: Inhibition of PI3K p110alpha/p85alpha-mediated AKT1 phosphorylation at Ser473 in human U2OS cells; format: cell-based
How it was run: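 Endogenous phospho-Akt1 (Ser473) measured in U2OS osteosarcoma cells kept in 0.1% FBS and then serum-stimulated; read-out by cell-based ELISA with femto chemiluminescent substrate.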

CYP3A4 = CYP3A4 (Homo sapiens, UniProt P08684); test: Inhibition of CYP3A4 at 10 uM; format: ADME; how it was run: as §1
[2] = Metabolic stability in human liver microsomes assessed as compound remaining at 1 uM after 30 mins
CYP1A2 = biological target: T2, CYP1A2 (Homo sapiens, UniProt P05177); test: Inhibition of CYP1A2 at 10 uM; format: ADME; how it was run: as §1
T2 sequence (P05177 whole entry): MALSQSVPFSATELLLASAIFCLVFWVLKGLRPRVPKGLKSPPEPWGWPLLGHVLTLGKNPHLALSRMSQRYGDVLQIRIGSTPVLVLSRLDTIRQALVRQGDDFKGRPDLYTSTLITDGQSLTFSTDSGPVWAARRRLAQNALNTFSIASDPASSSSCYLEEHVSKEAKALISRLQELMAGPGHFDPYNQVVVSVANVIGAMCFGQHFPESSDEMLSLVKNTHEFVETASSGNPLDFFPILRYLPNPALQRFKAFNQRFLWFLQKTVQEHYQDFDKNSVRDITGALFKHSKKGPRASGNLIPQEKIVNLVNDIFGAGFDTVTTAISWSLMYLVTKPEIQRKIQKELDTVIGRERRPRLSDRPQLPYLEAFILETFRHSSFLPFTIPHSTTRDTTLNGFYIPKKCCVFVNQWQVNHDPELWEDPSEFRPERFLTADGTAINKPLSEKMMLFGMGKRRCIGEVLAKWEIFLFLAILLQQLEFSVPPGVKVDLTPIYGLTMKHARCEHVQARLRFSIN

CYP2C9 = CYP2C9 (Homo sapiens, UniProt P11712); test: Inhibition of CYP2C9 at 10 uM; format: ADME; how it was run: as §1
[3] = Metabolic stability in mouse liver microsomes assessed as compound remaining at 1 uM after 30 mins
[4] = biological target: T1, PI3-kinase p110-alpha/p85-alpha; test: Inhibition of PI3K p110alpha/p85alpha; format: protein-complex assay
How it was run: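 Biochemical kinase assay following the kit manufacturer's protocol with a modified kinase buffer (50 mM HEPES pH 7.5, 3 mM MgCl2, 100 mM NaCl, 1 mM EGTA, 0.04% CHAPS, 2 mM TCEP, 0.01 mg/ml BGG); 10 nM enzyme; ATP 50 µM; values are averages of two independent experiments, each in duplicate.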

T1 sequence (P27986 whole entry): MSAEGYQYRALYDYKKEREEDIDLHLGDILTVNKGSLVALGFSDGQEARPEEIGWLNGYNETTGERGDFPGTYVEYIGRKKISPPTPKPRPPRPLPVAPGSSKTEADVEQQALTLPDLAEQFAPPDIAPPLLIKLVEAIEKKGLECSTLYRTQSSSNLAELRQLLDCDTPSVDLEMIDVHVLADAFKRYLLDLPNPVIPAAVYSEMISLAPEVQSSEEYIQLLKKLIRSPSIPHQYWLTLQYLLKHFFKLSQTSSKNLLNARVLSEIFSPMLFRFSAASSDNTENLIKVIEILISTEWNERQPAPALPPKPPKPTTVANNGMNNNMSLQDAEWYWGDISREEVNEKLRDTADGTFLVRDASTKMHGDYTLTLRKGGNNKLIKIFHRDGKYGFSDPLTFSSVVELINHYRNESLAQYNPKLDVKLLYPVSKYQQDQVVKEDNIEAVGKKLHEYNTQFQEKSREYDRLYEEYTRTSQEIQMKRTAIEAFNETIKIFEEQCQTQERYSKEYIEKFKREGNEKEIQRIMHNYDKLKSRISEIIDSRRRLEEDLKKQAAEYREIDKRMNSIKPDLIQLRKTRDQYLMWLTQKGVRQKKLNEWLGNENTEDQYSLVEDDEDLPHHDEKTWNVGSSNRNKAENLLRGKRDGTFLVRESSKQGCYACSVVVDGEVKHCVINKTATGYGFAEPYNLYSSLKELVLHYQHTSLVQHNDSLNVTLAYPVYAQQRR
T1 sequence (P42336 whole entry): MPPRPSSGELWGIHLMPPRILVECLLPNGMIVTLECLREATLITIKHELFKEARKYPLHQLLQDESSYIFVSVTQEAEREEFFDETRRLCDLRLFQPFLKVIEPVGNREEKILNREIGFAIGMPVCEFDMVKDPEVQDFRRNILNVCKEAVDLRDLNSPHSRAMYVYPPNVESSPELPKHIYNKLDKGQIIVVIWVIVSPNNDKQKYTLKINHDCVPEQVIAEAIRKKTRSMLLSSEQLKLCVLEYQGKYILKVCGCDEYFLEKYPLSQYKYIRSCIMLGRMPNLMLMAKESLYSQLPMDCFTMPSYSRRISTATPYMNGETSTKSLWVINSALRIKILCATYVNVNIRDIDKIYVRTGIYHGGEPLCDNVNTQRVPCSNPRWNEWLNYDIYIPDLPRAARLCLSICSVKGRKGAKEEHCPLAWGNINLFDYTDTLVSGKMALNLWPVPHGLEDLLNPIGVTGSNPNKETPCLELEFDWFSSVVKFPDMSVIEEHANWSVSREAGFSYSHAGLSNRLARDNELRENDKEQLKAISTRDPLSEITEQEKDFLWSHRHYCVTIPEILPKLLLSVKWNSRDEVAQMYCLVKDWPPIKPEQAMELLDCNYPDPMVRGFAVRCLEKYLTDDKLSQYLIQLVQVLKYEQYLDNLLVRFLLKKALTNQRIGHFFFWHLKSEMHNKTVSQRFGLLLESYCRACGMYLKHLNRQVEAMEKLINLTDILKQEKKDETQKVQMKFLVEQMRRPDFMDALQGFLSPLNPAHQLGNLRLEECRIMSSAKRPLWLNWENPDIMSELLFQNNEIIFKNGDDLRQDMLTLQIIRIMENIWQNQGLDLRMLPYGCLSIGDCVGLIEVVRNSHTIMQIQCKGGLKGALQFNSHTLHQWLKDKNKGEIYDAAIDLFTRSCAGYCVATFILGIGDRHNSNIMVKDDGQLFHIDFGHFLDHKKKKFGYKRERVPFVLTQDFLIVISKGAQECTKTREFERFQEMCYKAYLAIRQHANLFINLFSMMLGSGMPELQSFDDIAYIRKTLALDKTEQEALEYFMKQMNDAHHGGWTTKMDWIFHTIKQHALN
Chain of CYP2C9 (P11712 whole entry): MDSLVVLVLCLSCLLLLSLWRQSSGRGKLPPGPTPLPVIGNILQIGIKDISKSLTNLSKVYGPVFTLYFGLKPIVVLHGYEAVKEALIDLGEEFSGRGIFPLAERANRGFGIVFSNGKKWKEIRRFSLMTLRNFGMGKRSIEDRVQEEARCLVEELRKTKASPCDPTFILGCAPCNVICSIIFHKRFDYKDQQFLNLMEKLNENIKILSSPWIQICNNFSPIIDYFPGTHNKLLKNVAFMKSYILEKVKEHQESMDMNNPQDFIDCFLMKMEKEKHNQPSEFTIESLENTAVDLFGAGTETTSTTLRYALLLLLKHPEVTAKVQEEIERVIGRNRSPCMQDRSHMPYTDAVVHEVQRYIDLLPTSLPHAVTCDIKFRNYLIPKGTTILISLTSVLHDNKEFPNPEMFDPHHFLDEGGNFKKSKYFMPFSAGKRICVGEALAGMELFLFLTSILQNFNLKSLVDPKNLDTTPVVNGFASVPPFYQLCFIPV
Chain of CYP2D6 (P10635 whole entry, canonical isoform): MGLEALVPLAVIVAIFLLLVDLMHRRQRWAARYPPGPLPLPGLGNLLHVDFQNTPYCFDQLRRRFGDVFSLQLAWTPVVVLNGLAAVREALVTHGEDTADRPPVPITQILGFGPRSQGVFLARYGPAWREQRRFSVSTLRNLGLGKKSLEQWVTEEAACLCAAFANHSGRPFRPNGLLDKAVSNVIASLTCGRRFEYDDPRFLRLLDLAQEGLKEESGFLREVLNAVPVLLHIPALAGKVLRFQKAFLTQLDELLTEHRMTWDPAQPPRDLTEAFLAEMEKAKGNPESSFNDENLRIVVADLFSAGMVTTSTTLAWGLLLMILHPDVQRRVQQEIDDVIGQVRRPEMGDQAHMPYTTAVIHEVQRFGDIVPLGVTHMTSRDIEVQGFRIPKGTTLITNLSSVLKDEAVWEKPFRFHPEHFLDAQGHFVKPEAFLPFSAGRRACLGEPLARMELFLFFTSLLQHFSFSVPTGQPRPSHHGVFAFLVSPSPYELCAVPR
Chain of CYP3A4 (P08684 whole entry): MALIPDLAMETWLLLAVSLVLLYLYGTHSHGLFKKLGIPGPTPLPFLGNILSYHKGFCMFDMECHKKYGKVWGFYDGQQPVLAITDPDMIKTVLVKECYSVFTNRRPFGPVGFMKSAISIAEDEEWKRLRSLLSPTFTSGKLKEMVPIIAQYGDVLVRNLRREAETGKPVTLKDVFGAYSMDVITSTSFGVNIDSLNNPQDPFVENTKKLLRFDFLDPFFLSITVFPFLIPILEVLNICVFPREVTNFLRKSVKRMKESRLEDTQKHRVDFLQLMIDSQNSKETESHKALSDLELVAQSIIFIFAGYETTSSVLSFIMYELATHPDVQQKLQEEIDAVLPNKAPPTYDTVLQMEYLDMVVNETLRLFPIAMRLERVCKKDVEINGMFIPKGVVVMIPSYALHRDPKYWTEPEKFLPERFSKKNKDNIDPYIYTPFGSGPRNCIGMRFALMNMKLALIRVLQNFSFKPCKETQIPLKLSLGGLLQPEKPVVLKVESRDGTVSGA
Chain of CYP2C19 (P33261 whole entry): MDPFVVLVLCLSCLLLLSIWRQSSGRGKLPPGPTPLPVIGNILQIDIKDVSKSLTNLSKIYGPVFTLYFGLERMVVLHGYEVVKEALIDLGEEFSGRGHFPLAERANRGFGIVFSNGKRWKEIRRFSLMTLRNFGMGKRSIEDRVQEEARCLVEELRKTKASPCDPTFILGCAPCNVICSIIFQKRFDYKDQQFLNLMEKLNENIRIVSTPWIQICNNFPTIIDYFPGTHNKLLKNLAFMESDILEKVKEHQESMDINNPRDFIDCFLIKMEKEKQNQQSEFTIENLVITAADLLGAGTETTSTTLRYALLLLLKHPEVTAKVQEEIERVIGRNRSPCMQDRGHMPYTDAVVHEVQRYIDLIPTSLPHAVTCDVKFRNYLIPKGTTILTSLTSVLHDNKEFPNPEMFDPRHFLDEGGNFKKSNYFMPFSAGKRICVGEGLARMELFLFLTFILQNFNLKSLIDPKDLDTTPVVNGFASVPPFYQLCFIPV

Row | Compound | EC50 [1] | IC50 [4] | also measured
1 | CS(=O)(=O)N1CCN(Cc2cc3nc(-c4cccc5[nH]ncc45)nc(N4CCOCC4)c3s2)CC1 [PICTILISIB] |  |  | inhibition at 10 µM (CYP2D6): < 25%; inhibition at 10 µM (CYP2C19): < 25%; inhibition at 10 µM (CYP3A4): < 25%; inhibition at 10 µM (CYP1A2): < 25%; inhibition at 10 µM (CYP2C9): < 25%
2 | Oc1cccc(-c2cn3c(N4CCNCC4)cnc3c(N3CCOCC3)n2)c1 |  | 897 nM | 
3 | CS(=O)(=O)N1CCN(c2cnc3c(N4CCOCC4)nc(-c4cccc(O)c4)cn23)CC1 |  | 526 nM | 
4 | CN1CCN(Cc2cn3cc(-c4cccc(O)c4)nc(N4CCOCC4)c3n2)CC1 |  | 2750 nM | 
5 | CCNC(=O)c1cn2cc(-c3cccc4[nH]ncc34)nc(N3CCOCC3)c2n1 | 713 nM |  | 

More lines, main results first:

Row | EC50 [1] | IC50 [4] | Compound | also measured
6 | 200 nM | 50 nM | COCCNC(=O)c1cn2cc(-c3cccc4[nH]ncc34)nc(N3CCOCC3)c2n1 | inhibition at 10 µM (CYP2D6): < 25%; inhibition at 10 µM (CYP2C19): < 25%; inhibition at 10 µM (CYP3A4): < 25%; remaining at 0.5 h, 1 µM [2]: 75%; inhibition at 10 µM (CYP1A2): < 25%; inhibition at 10 µM (CYP2C9): < 25%; remaining at 0.5 h, 1 µM [3]: 62%
7 | 138 nM | 107 nM | NC(=O)c1cn2cc(-c3cccc4[nH]ncc34)nc(N3CCOCC3)c2n1 | 
8 |  | 512 nM | CN1CCN(c2cnc3c(N4CCOCC4)nc(-c4cccc(O)c4)cn23)CC1 | 
9 | 976 nM | 35 nM | CN(C)CCNC(=O)c1cn2cc(-c3cccc4[nH]ncc34)nc(N3CCOCC3)c2n1 | 
10 |  | 197 nM | Oc1cccc(-c2cn3ccnc3c(N3CCOCC3)n2)c1 | 
